Experimental data as given in ChEMBL document CHEMBL5661979, “Pharmacological inhibition of BMK1 suppresses tumor growth through promyelocytic leukemia protein” (Cancer Cell, 2010).

Tests used:
Type in all cases: subcellular
[1] = molecular target: Dual specificity mitogen-activated protein kinase kinase 4 (Homo sapiens, UniProt P45985); experiment: Inhibition of MAP2K4 in human HeLa cells lysate pre incubated for 15 mins followed by ATP acyl phosphate probe addition and measured after 10 mins by LC-MS/MS analysis
Sequence of Dual specificity mitogen-activated protein kinase kinase 4 (P45985 whole entry): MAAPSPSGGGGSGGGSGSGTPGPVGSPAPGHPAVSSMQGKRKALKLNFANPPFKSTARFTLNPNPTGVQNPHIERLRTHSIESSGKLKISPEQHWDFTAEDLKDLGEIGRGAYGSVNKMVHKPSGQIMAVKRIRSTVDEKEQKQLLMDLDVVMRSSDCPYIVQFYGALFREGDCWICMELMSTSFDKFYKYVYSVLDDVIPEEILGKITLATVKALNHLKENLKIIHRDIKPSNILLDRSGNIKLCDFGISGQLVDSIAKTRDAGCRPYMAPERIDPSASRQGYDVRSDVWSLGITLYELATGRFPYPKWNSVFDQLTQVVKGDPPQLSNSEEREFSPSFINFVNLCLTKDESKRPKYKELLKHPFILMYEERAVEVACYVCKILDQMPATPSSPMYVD

[2] = molecular target: Calcium/calmodulin-dependent protein kinase type 1D (Homo sapiens, UniProt Q8IU85); experiment: Inhibition of CAMK1d in human HeLa cells lysate pre incubated for 15 mins followed by ATP acyl phosphate probe addition and measured after 10 mins by LC-MS/MS analysis
Sequence of Calcium/calmodulin-dependent protein kinase type 1D (Q8IU85 whole entry, the tested form may be a part): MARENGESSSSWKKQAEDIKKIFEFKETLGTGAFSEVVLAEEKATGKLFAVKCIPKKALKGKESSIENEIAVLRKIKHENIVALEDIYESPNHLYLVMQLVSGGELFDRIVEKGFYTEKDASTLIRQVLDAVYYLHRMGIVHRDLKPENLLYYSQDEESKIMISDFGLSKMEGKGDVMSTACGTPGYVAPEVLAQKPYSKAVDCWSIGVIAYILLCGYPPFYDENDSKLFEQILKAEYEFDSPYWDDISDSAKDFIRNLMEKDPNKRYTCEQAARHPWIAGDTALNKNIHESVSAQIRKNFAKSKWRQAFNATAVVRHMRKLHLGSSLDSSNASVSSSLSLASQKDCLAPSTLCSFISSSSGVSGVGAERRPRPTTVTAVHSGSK
How it was run: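 KiNativ-type profiling in HeLa lysate (5 mg/mL total protein). Lysate preincubated 15 min with inhibitor at 50, 10, 2, 0.8 or 0 μM, then ATP or ADP acylphosphate probe added (5 μM final) for 10 min. Reaction stopped with urea and analysed by targeted MS, using up to four fragment ions per kinase peptide-probe conjugate. % inhibition calculated against untreated lysate. Duplicate reactions.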

[3] = molecular target: Serine/threonine-protein kinase ULK3 (Homo sapiens, UniProt Q6PHR2); experiment: Inhibition of ULK3 in human HeLa cells lysate pre incubated for 15 mins followed by ATP acyl phosphate probe addition and measured after 10 mins by LC-MS/MS analysis
Sequence of Serine/threonine-protein kinase ULK3 (Q6PHR2 whole entry): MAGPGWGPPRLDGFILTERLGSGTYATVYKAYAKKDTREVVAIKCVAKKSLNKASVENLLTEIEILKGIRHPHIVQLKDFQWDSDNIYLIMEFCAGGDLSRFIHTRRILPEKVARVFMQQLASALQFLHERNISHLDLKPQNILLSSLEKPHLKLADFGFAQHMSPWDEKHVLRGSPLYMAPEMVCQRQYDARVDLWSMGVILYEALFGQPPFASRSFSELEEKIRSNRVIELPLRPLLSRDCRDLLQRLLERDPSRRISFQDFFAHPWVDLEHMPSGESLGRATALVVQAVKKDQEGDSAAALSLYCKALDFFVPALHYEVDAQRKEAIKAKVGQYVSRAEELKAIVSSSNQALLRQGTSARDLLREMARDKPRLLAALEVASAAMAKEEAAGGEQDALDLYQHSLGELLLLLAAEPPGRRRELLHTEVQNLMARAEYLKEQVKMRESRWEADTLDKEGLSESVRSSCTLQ

[4] = Inhibition of MST4/YSK1 in human HeLa cells lysate pre incubated for 15 mins followed by ATP acyl phosphate probe addition and measured after 10 mins by LC-MS/MS analysis
[5] = molecular target: T1, Mitogen-activated protein kinase kinase kinase 7 (Homo sapiens) (UniProt O43318); experiment: Inhibition of TAK1 in human HeLa cells lysate at 50 uM pre incubated for 15 mins followed by ATP acyl phosphate probe addition and measured after 10 mins by LC-MS/MS analysis relative to control; conditions: time 25.0 min
T1 sequence (whole entry): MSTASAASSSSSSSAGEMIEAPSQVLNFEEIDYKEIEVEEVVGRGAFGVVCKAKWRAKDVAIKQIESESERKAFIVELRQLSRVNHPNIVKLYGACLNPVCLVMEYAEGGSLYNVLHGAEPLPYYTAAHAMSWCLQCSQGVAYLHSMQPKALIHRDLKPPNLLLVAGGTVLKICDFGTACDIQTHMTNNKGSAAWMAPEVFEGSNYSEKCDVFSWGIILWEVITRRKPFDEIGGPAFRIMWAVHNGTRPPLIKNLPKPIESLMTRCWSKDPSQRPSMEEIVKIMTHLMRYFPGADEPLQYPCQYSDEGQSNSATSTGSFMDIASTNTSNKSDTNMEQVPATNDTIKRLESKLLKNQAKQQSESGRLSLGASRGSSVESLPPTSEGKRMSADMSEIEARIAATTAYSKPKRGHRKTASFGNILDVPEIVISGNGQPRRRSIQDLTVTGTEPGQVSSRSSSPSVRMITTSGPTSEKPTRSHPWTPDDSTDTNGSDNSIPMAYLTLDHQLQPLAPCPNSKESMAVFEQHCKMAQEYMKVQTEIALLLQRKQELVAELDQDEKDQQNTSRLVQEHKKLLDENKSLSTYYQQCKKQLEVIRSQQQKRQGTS

[6] = molecular target: T2, Interleukin-1 receptor-associated kinase 4 (Homo sapiens) (UniProt Q9NWZ3); experiment: Inhibition of IRAK4 in human HeLa cells lysate at 10 uM pre incubated for 15 mins followed by ATP acyl phosphate probe addition and measured after 10 mins by LC-MS/MS analysis relative to control; conditions: time 25.0 min
T2 sequence (whole entry): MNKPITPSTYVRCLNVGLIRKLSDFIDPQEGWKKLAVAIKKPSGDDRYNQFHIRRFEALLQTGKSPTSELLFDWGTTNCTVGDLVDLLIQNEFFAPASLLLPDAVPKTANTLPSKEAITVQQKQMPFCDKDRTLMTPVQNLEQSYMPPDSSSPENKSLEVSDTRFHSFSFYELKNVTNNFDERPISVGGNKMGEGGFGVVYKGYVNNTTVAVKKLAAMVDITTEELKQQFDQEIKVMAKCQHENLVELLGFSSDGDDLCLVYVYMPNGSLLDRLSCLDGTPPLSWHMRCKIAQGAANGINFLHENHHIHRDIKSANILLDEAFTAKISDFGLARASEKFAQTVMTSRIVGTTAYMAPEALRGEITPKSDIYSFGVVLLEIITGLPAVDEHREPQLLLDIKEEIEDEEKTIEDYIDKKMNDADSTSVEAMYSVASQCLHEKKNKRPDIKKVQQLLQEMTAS

Focal adhesion kinase 1 = Focal adhesion kinase 1 (Homo sapiens, UniProt Q05397); experiment: Inhibition of FAK in human HeLa cells lysate at 50 uM pre incubated for 15 mins followed by ADP acyl phosphate probe addition and measured after 10 mins by LC-MS/MS analysis relative to control; conditions: time 25.0 min
Sequence of Focal adhesion kinase 1 (Q05397 2-1052 limits assumed): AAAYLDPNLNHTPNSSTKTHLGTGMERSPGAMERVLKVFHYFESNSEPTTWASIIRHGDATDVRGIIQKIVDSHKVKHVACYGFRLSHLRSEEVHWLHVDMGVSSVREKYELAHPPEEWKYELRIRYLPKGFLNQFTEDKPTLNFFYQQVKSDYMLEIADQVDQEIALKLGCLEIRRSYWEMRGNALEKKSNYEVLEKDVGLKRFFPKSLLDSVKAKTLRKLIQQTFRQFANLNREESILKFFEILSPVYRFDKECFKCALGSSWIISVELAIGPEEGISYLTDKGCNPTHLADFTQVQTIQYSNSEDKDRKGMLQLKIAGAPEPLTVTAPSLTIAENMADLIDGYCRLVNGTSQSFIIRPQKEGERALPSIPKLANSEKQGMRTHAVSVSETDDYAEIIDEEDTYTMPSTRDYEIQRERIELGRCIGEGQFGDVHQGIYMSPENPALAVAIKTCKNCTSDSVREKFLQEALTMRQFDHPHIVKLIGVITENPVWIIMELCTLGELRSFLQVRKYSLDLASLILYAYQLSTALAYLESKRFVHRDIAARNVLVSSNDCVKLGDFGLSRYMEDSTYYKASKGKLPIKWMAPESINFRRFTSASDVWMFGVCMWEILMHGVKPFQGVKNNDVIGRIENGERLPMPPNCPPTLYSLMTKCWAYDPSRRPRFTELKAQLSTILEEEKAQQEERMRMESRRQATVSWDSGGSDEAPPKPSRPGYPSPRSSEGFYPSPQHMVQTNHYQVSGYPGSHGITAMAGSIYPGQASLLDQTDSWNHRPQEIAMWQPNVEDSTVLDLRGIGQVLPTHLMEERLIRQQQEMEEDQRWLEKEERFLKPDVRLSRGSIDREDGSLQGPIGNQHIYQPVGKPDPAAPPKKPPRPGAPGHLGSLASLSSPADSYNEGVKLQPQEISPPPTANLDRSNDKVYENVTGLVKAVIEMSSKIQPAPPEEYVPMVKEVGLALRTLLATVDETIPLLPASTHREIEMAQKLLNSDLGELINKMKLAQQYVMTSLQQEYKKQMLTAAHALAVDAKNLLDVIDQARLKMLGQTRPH

[7] = molecular target: Ribosomal protein S6 kinase alpha-3 (Homo sapiens, UniProt P51812); experiment: Inhibition of RSK2 domain 2 in human HeLa cells lysate at 2 uM pre incubated for 15 mins followed by ATP acyl phosphate probe addition and measured after 10 mins by LC-MS/MS analysis relative to control; conditions: time 25.0 min
Sequence of Ribosomal protein S6 kinase alpha-3 (P51812 whole entry, the tested form may be a part): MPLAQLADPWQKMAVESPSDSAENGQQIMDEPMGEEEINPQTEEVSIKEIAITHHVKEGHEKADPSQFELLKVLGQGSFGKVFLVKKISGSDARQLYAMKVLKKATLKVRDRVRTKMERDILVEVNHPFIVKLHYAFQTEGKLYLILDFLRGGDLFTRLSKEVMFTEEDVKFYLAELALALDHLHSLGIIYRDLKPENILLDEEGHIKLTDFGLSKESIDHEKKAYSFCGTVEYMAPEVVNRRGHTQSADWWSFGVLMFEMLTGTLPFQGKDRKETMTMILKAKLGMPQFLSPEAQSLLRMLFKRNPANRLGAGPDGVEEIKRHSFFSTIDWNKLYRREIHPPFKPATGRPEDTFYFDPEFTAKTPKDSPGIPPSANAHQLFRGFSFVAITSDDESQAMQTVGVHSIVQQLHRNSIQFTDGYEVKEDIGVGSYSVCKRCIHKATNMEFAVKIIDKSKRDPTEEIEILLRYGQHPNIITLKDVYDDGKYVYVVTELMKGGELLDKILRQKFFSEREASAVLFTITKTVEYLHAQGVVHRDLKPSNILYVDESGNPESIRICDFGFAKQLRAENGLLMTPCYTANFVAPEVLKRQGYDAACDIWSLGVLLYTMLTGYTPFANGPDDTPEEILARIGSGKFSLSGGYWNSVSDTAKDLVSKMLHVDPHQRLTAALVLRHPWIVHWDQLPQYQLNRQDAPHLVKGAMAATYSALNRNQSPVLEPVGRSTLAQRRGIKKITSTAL

[8] = molecular target: Serine/threonine-protein kinase Sgk1 (Homo sapiens, UniProt O00141); experiment: Inhibition of SGK1 in human HeLa cells lysate pre incubated for 15 mins followed by ADP acyl phosphate probe addition and measured after 10 mins by LC-MS/MS analysis
Sequence of Serine/threonine-protein kinase Sgk1 (O00141 whole entry): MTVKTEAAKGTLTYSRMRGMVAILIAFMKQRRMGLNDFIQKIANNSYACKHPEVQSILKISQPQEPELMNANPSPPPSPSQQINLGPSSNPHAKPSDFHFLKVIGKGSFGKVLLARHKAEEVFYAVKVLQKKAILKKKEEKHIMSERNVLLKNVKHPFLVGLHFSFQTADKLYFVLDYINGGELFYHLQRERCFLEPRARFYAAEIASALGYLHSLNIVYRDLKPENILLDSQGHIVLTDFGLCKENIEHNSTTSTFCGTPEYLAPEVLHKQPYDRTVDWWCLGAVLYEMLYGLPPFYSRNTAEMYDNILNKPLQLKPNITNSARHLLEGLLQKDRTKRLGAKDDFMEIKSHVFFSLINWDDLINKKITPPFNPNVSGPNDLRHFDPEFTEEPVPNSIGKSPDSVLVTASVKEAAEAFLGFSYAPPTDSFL

[9] = molecular target: Cyclin-dependent kinase 10 (Homo sapiens, UniProt Q15131); experiment: Inhibition of CDK10 in human HeLa cells lysate pre incubated for 15 mins followed by ATP acyl phosphate probe addition and measured after 10 mins by LC-MS/MS analysis
Sequence of Cyclin-dependent kinase 10 (Q15131 whole entry, the tested form may be a part): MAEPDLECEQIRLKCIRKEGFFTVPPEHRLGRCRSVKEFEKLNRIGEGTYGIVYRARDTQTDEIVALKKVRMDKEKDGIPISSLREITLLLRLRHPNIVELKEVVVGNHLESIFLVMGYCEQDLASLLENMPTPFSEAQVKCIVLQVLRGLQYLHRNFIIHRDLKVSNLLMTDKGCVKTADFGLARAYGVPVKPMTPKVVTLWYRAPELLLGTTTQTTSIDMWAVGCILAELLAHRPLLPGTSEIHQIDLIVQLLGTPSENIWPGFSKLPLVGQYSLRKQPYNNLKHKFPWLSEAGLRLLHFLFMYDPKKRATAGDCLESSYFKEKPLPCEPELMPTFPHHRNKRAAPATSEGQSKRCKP
How it was run: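 KiNativ profiling in HeLa lysate (5 mg/mL total protein). Lysate incubated 15 min with inhibitor at 50, 10, 2, 0.8 or 0 μM. ATP or ADP acylphosphate probe then added (5 μM final) and reacted 10 min. Reaction stopped with urea and analysed by targeted MS, using up to four fragment ions per kinase peptide-probe conjugate. % inhibition taken against untreated lysate. Run in duplicate.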

[10] = molecular target: T3, Phosphatidylinositol 5-phosphate 4-kinase type-2 alpha (Homo sapiens) (UniProt P48426); experiment: Inhibition of PIP5K2A in human HeLa cells lysate at 2 uM pre incubated for 15 mins followed by ATP acyl phosphate probe addition and measured after 10 mins by LC-MS/MS analysis relative to control; conditions: time 25.0 min
T3 sequence (whole entry): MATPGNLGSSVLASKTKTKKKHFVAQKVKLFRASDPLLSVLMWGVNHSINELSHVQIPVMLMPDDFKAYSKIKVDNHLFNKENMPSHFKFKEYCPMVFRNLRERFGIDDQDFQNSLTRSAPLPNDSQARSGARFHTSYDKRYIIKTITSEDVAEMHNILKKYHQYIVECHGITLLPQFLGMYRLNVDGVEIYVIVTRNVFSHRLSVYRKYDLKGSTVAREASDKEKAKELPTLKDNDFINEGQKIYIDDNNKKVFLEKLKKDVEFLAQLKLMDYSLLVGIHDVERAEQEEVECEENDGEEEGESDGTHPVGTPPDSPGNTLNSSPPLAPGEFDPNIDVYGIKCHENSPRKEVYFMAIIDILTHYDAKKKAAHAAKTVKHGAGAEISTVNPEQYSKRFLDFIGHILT

[11] = molecular target: Ribosomal protein S6 kinase alpha-5 (Homo sapiens, UniProt O75582); experiment: Inhibition of MSK1 domain 1 K1 site in human HeLa cells lysate pre incubated for 15 mins followed by ADP acyl phosphate probe addition and measured after 10 mins by LC-MS/MS analysis
Sequence of Ribosomal protein S6 kinase alpha-5 (O75582 whole entry, the tested form may be a part): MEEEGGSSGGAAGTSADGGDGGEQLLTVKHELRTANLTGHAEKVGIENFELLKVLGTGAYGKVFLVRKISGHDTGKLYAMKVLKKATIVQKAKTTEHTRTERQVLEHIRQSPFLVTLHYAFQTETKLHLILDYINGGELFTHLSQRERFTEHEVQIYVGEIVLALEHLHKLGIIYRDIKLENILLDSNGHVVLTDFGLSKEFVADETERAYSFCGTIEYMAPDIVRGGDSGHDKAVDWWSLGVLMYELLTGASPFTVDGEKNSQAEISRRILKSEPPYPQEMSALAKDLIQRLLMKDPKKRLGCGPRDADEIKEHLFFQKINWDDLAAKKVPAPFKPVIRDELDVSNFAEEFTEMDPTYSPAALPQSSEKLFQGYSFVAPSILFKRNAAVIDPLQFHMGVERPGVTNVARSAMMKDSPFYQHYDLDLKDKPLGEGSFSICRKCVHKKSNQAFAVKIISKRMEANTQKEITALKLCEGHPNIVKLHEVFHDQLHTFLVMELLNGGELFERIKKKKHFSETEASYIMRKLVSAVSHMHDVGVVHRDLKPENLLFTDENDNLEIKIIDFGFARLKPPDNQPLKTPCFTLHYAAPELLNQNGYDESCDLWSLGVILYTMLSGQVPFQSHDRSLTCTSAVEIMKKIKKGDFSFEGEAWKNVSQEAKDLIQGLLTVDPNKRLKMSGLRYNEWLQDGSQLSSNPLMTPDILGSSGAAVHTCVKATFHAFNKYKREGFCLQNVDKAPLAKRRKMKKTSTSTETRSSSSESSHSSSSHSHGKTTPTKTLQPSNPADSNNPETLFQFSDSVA

Molecule CCOc1cc(N2CCC(O)CC2)ccc1Nc1ncc2c(n1)N(C)c1ccccc1C(=O)N2C has an IC50 [1] greater than 50 µM, an IC50 [2] greater than 50 µM and an IC50 [3] greater than 50 µM. The IC50 [4] was greater than 50 µM, the inhibition [5] was 15.7% and the inhibition [6] was 10.5%. It also gave an inhibition (Focal adhesion kinase 1) of 58.1%, an inhibition [7] of -9.6% and an IC50 [8] greater than 50 µM. The IC50 [9] was greater than 50 µM, the inhibition [10] was -4.6% and the IC50 [11] was greater than 50 µM.
